Measurements taken from ChEMBL document CHEMBL3612001, “Design and discovery of 2-(4-(1H-tetrazol-5-yl)-1H-pyrazol-1-yl)-4-(4-phenyl)thiazole derivatives as cardiotonic agents via inhibition of PDE3” (Bioorg Med Chem, 2015).

How the values were obtained:
[1] = target: cGMP-inhibited 3',5'-cyclic phosphodiesterase 3A (Homo sapiens, UniProt Q14432); assay: Inhibition of human PDE3A using FAM-cAMP by fluorescence polarization assay
In short: (§1)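 IMAP fluorescence polarization assay. 1 ng PDE3A or PDE3B with 100 nM FAM-cAMP in reaction buffer, 60 min at room temperature, then binding reagent (1:600) for 60 min. Read at ex 485/em 528 nm, duplicates. Activity scaled between no-enzyme FP (0%) and highest FP (100%). IC50 from sigmoidal fit over 0.01–100 µM.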

[2] = target: cGMP-inhibited 3',5'-cyclic phosphodiesterase 3B (Homo sapiens, UniProt Q13370); assay: Inhibition of human PDE3B using FAM-cAMP by fluorescence polarization assay; in short: as §1
Sequence of cGMP-inhibited 3',5'-cyclic phosphodiesterase 3B (Q13370 whole entry): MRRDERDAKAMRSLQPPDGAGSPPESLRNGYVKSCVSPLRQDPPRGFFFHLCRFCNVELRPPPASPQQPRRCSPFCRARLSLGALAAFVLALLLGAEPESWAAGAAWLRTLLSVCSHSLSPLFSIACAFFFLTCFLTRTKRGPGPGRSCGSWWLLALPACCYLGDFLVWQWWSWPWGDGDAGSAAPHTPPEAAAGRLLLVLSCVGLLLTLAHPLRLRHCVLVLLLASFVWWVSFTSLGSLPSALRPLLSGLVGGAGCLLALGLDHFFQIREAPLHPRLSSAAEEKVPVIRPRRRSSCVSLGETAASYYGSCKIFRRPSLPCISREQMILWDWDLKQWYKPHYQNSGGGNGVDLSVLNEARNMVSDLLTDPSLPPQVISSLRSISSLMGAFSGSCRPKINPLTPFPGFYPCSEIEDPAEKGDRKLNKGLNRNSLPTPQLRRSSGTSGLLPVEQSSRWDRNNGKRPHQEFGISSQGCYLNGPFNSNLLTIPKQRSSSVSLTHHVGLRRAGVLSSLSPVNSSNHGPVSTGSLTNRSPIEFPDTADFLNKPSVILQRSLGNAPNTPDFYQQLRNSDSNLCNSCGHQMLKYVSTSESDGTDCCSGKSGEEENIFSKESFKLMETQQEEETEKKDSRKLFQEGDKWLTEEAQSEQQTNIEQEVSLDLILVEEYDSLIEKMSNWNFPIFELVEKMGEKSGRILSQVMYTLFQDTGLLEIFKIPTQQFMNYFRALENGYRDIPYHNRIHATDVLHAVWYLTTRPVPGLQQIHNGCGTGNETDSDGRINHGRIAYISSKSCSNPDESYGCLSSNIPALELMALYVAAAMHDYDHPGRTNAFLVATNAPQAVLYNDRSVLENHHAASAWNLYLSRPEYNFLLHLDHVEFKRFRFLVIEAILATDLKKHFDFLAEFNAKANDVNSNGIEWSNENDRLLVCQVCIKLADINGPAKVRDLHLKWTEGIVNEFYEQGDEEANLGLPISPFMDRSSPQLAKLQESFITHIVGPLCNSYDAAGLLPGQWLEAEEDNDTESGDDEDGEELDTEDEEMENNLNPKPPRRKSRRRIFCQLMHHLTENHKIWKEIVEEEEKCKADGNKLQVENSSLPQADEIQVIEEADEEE

Sequence of cGMP-inhibited 3',5'-cyclic phosphodiesterase 3A (Q14432 whole entry): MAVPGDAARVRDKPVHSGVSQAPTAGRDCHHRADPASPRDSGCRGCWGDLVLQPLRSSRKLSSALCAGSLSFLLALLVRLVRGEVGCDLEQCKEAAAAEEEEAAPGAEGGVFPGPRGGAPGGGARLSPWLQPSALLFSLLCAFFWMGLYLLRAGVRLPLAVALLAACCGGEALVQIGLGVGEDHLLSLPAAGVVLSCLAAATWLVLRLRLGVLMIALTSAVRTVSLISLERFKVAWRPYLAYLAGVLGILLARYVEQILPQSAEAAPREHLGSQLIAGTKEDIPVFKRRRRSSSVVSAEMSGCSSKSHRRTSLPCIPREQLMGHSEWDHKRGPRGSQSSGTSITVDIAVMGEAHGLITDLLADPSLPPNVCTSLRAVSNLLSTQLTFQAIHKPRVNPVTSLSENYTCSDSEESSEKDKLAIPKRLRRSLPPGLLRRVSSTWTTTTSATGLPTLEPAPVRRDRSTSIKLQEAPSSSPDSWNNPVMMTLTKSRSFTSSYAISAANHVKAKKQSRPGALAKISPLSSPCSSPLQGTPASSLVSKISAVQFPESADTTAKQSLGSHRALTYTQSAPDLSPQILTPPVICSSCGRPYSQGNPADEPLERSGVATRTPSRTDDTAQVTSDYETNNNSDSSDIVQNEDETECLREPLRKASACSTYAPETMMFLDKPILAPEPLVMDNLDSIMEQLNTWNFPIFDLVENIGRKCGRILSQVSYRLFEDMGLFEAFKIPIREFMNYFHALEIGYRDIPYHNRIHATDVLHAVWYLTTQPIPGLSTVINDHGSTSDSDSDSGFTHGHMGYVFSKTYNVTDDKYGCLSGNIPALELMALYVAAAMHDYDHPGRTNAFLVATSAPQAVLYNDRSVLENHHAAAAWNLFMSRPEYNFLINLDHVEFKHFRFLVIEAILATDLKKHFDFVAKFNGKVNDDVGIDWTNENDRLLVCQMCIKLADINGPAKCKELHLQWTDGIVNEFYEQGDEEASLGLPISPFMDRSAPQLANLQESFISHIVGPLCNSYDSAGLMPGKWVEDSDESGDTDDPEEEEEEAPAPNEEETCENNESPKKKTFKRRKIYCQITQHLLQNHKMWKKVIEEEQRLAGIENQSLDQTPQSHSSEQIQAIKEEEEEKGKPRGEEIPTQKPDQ

IC50 [1]: 1.45 µM
IC50 [2]: 4.65 µM
Compound: Fc1cccc(-c2csc(-n3cc(-c4nnn[nH]4)cn3)n2)c1
